Columns and labels:
[1] = folding enthalpy; higher = less favourable; fluorescence melt of hairpins on a sequencing array, two-state fit; settings: sodium 0.088 M
In short: (§1)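 To match UV melts, fitted temperatures were raised by 9.35 °C. These fits were bootstrapped two-state models that gave melting temperature and folding enthalpy, combined by inverse variance over four replicates. The input was normalised Cy3 fluorescence of library hairpins with annealed Cy3 and quencher oligos on a sequenced MiSeq flow cell, imaged in 50 mM Na-HEPES pH 8.0, 25 mM NaCl in 2.5 °C steps up to 60 °C.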

[2] = melting temperature; fluorescence melt of hairpins on a sequencing array, two-state fit, raised by 9.35 °C to match UV melts; settings: sodium 0.088 M
In short: as §1

| Sequence | folding enthalpy [1] [kcal/mol] | Tm [2] [°C] |
| --- | --- | --- |
| GTAGGGCGAAAGCCTAC (((.(((....)))))) | -14.1 | 51.8 |
| GTAGGGGGAAACCCTTGC (.(.(((....))).).) | -13.2 | 31.9 |
| GTAGGGGGAAACTCCTAC (((((.(....).))))) | -28.5 | 47.2 |
| GTAGGTCGAAAGACGTAC (((.(((....))).))) | -36.2 | 51.7 |
| GTAGGTGCGAAAGCATAC (((..(((....)))))) | -8.27 | 31.1 |
| GTAGGTGGAAACACTTGC (.(.(((....))).).) | -14.3 | 31.7 |
| GTAGGTGGAAACGCTTAC (((.(.(....).).))) | -23 | 31.4 |
| GTAGGTGGAAACGTCTAC ((((..(....)..)))) | -16.8 | 28.8 |
| GTAGTAGAAATACTAC ((((((....)))))) | -26.1 | 43.1 |
| GTAGTCCCGAAAGGGTAC (((..(((....)))))) | -10.8 | 31.5 |
| GTAGTCCGAAAGGAATAC (((.(((....))).))) | -37.6 | 49.7 |
| GTAGTCGAAAGACACTAC ((((((....)))..))) | -19.7 | 39.6 |
| GTAGTCGAAAGACAGTAC ((((((....)))..))) | -12.5 | 27.2 |
| GTAGTCGAAAGACCTAC ((((((....))).))) | -18.9 | 36.8 |
| GTAGTCGAAAGACGATAC ((((((....)))..))) | -13 | 35.6 |
| GTAGTCGAAAGACTTAC ((((((....))).))) | -13.2 | 39.9 |
| GTAGTCGAAAGACTTTAC ((((((....)))..))) | -13.7 | 29.5 |
| GTAGTGCGAAAGCAATAC (((.(((....))).))) | -28 | 53.9 |
| GTAGTGGGAAACCACTAC (((((((....))))))) | -30.3 | 63.4 |

| Sequence | folding enthalpy [1] [kcal/mol] | Tm [2] [°C] |
| --- | --- | --- |
| GTAGTGGGAAACTGCTAC ((((..(....)..)))) | -23.4 | 36.8 |
| GTAGTTCCGAAAGGATAC (((..(((....)))))) | -11.6 | 27.7 |
| GTATAACGAAAGTTGTAC (((.(((....))).))) | -28.4 | 45.5 |
| GTATAACGAAAGTTTAC (((.(((....)))))) | -16.8 | 30.4 |
| GTATACGAAAGTAGCTAC ((((((....)))..))) | -8.67 | 24.4 |
| GTATACGAAAGTATAC ((((((....)))))) | -28.4 | 54.2 |
| GTATACGGAAACGTATGC (.(((((....))))).) | -24.5 | 46.4 |
| GTATAGCCGAAAGGCTAC (((..(((....)))))) | -7.94 | 36.4 |
| GTATAGCGAAAGCTTAC (((.(((....)))))) | -12.8 | 39.2 |
| GTATAGCGAAAGCTTTAC (((.(((....))).))) | -22 | 40.9 |
| GTATAGGGAAACCTGTAC (((.(((....))).))) | -30.3 | 39.2 |
| GTATAGTCGAAAGACTAC (((..(((....)))))) | -11.9 | 32.6 |
| GTATATCGAAAGATCTAC (((.(((....))).))) | -19.5 | 31.8 |
| GTATCCACGAAAGTGTAC (((..(((....)))))) | -10.6 | 21.2 |
| GTATCCGAAAGGACGTAC ((((((....)))..))) | -9.37 | 25.9 |
| GTATCCGAAAGGACTAC ((((((....))).))) | -14.3 | 35.9 |
| GTATCCGAAAGGAGGTAC ((((((....)))..))) | -10.3 | 28.5 |
| GTATCCGAAAGGATATAC ((((((....)))..))) | -13.8 | 44.8 |
| GTATCCGAAAGGATTTAC ((((((....)))..))) | -12 | 30.6 |

— the array DNA melting data of Ke et al. (doi:10.1101/2024.01.08.574731)
